From ChEMBL document CHEMBL1799934, “Irreversible Nek2 kinase inhibitors with cellular activity” (J Med Chem, 2011)
Where a chain is given by its changes, count along the chain named. Active and inactive are the calls of the source. The calls are words filed in the database; no cut-off is given here.

Experiments:
[1] = molecular target: T1, Serine/threonine-protein kinase Nek2 (Homo sapiens) (UniProt P51955); test: Inhibition of human Nek2 at 5 uM using [gamma-32P] ATP
T1 sequence (whole entry): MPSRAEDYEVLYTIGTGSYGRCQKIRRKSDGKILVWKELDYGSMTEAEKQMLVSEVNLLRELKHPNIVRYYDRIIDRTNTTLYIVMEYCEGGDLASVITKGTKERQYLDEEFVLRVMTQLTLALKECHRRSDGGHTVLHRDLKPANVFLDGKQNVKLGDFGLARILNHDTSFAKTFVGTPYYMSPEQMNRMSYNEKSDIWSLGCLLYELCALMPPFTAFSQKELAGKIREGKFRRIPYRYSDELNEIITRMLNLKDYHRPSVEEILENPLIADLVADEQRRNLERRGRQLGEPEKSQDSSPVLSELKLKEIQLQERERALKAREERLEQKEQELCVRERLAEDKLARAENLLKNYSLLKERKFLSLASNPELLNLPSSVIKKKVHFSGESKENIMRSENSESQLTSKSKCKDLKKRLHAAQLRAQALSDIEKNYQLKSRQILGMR

A549 [2] = test: Antimitotic activity in monastrol-arrested human A549 cells assessed as cells that exit mitosis arrest at 5 uM after 45 mins by immunofluorescence microscopic analysis; type: functional
[3] = molecular target: Cyclin-dependent kinase 1/cyclin B1 (Homo sapiens, UniProt P06493); test: Inhibition of human Cdk1/cyclinB using histone H1 as a substrate and [gamma-32P]ATP; type: protein-complex assay
[4] = tested on: T2, Serine/threonine-protein kinase Nek2 (Homo sapiens), P51955 [C22V]; test: Induction of alkylation at Cys22 position of human Nek2 C22V mutant kinase domain amino acid 1-271 at 500 nM by electrospray mass spectrometric analysis
T2 sequence (whole entry): T1 sequence (whole entry) with C22V
How it was run: (§1)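 WT or C22V Nek2 kinase domain (50 nM) incubated with 500 nM inhibitor in PBS pH 7.4, 5% DMSO, 5 h at room temperature. Acidified to pH 3 with HCl, then LC-MS on a C18 protein column with acetonitrile/formic acid gradient and ESI detection. Spectra deconvoluted to single masses of protein and adducts.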

[5] = molecular target: Serine/threonine-protein kinase Nek2 (Homo sapiens, UniProt P51955, C22V); test: Inhibition of human Nek2 C22V mutant using [gamma-32P] ATP
[6] = molecular target: T3, Serine/threonine-protein kinase Nek2 (Homo sapiens, UniProt P51955); test: Inhibition of human Nek2 in using [gamma-32P] ATP
T3 sequence (P51955 whole entry): T1 sequence (whole entry)

[7] = molecular target: T1, Serine/threonine-protein kinase Nek2 (Homo sapiens); test: Induction of alkylation at Cys22 position of wild type human Nek2 kinase domain amino acid 1-271 at 500 nM by electrospray mass spectrometric analysis; how it was run: as §1
A549 [8] = test: Reduction in total number of mitotic cells in human A549 cells at 5 uM after 30 mins in presence of Cdk1 inhibitor 19; type: functional, cell-based
A549 [9] = test: Effect on chromosome congression in human A549 cells at 5 uM after 30 mins in presence of Cdk1 inhibitor 19; type: functional, cell-based
A549 [10] = test: Induction of deffect in bipolar spindle assembly in human A549 cells at 5 uM after 30 mins in presence of Cdk1 inhibitor 19; type: functional, cell-based
How it was run: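 A549 cells on poly-lysine coverslips grown 24 h, held in late G2 with 5 μM 19 for 20 h, then given 5 μM test compound plus 5 μM 19 for 30 min. Washed twice into compound-free media, then 10 μM MG132 for 1 h. Fixed and immunostained for spindles and chromosomes. Bipolar spindles quantified in >160 cells/condition, mean ± SD of 3 experiments.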

Homo sapiens = organism: Homo sapiens; test: Ratio of IC50 for human Nek2 to IC50 for human Cdk1/cyclinB
How it was run: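 Nek2 (WT kinase domain, 15 nM) pre-incubated with inhibitor for 30 min at room temperature in HEPES pH 7.5, MgCl2, EDTA, BSA with 100 μM ATP and 3% DMSO. β-casein and [γ-32P]ATP were then added for a 30-min reaction. Cdk1/cyclin B (2 nM) was run the same way but with 38 μM ATP and histone H1 as substrate. Phosphorylation was read from nitrocellulose spots. IC50s are means of three determinations.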

Cyclin-dependent kinase 1/cyclin B1, sequence (P06493 whole entry, the tested form may be a part): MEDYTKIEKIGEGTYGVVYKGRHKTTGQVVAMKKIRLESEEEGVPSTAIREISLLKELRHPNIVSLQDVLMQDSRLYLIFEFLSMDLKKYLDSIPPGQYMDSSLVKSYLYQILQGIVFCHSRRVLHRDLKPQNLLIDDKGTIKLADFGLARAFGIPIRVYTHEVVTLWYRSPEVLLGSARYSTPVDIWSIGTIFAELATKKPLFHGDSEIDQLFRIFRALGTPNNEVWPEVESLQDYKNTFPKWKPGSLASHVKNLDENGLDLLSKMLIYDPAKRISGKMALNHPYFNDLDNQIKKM
Cyclin-dependent kinase 1/cyclin B1, sequence (P14635 whole entry, further chain, the tested form may be a part): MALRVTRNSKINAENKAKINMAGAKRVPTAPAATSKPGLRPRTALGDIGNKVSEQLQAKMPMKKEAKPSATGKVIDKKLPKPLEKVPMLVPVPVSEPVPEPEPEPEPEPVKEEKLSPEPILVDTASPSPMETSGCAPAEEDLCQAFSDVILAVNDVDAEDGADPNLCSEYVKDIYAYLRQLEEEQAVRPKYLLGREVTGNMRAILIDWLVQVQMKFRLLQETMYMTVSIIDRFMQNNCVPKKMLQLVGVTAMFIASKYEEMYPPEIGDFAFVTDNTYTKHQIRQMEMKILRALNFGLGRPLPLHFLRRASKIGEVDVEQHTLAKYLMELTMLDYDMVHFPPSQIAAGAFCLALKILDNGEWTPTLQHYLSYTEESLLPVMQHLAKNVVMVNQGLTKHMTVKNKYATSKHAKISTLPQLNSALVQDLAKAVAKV
Serine/threonine-protein kinase Nek2 (Homo sapiens, UniProt P51955, C22V), sequence (P51955 whole entry C22V): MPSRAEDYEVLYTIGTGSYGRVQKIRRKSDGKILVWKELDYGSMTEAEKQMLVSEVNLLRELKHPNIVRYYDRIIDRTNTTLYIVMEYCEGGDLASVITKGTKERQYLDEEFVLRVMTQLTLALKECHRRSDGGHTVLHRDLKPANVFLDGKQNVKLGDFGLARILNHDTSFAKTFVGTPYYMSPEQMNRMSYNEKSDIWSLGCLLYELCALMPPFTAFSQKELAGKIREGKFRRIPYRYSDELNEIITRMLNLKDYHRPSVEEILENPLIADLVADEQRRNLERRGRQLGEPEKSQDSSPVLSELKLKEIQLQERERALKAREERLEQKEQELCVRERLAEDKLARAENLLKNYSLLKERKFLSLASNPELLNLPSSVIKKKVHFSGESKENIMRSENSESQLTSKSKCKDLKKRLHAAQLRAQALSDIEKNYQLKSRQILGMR

For O=C1Nc2ccc(C(=O)CCl)cc2/C1=C/c1ccc[nH]1, the inhibition [1] was 80%, the Activity (A549 [2]) was 98% and the IC50 [3] was 10 nM. The Activity [4] was “inactive”, the IC50 [5] was 14000 nM and the IC50 [6] was less than 6 nM. For the same compound, the Activity [7] was “Active”.
With C#CC(=O)Nc1ccc2c(c1)/C(=C/c1[nH]c(CC)nc1C)C(=O)N2C the Activity (A549 [2]) was 0%, the IC50 [3] was greater than 20000 nM and the IC50 [6] was greater than 20000 nM.
For C#CC(=O)Nc1ccc2c(c1)/C(=C/c1[nH]c(CC)nc1C)C(=O)N2, the Activity (A549 [8]) was “inactive”, the Activity (A549 [9]) was “inactive” and the IC50 [3] was greater than 20000 nM. The Activity (A549 [10]) was “inactive”.
C#CC(=O)Nc1ccc2c(c1)/C(=C/c1[nH]cnc1C)C(=O)N2 showed an Activity (A549 [2]) of 99%, an IC50 [3] of less than 1 nM and a Ratio IC50 (Homo sapiens) of 400. It also gave an IC50 [6] of 390 nM.
In the case of CCc1nc(C)c(/C=C2\C(=O)Nc3ccc(C(C)=O)cc32)[nH]1, the Activity (A549 [2]) is reported as 27%, the IC50 [3] is reported as 3600 nM and the IC50 [6] is reported as greater than 20000 nM.
For C=CC(=O)Nc1ccc2c(c1)/C(=C/c1ccc[nH]1)C(=O)N2, the inhibition [1] was “inactive”.
O=C1Nc2ccc(C(=O)CCl)cc2/C1=C/c1cnc[nH]1 was tested, and the Activity (A549 [2]) was 92%, the IC50 [3] was less than 1 nM and the IC50 [6] was 60 nM.
For CC#CC(=O)Nc1ccc2c(c1)/C(=C/c1[nH]c(CC)nc1C)C(=O)N2, the Activity (A549 [2]) was 33% and the IC50 [3] was greater than 20000 nM.
Compound C#CC(=O)Nc1ccc2c(c1)/C(=C/c1cnc[nH]1)C(=O)N2 has an Activity (A549 [2]) of 80%, an IC50 [3] of less than 1 nM and an IC50 [6] of 620 nM.
Cc1nc[nH]c1/C=C1\C(=O)Nc2ccc(C(=O)CCl)cc21 showed an Activity (A549 [2]) of 100%, an IC50 [3] of less than 1 nM and an IC50 [6] of 20 nM.
In the case of C#CC(=O)Nc1ccc2c(c1)/C(=C/c1ccc[nH]1)C(=O)N2, the inhibition [1] is reported as 80%, the Activity (A549 [2]) is reported as 78% and the IC50 [3] is reported as 90 nM. For the same compound, the Activity [4] was “inactive”, the IC50 [5] was 20000 nM and the IC50 [6] was 920 nM. The Activity [7] was “Active”.
For CCc1nc(C)c(/C=C2\C(=O)Nc3ccc(C(=O)CCl)cc32)[nH]1, the Activity (A549 [2]) was 50%, the IC50 [3] was 2500 nM and the IC50 [6] was 130 nM.
In the case of CCc1nc(C)c(/C=C2\C(=O)N(C)c3ccc(C(=O)CCl)cc32)[nH]1.Cl, the Activity (A549 [2]) is reported as 0.9%.
